Data: ChEMBL document CHEMBL1123291, “Modified di- and tripeptides of the C-terminal portion of oxytocin and vasopressin as possible cognition activation agents” (1986)
Non-standard residues stand in square brackets, D forms with d. Residues, ends and D or L forms follow the SMILES beside them. ξ: configuration not given here. *: point of attachment. Cbz = O=C(OCc1ccccc1)*; Boc = CC(C)(C)OC(=O)*; ξK = NCCCCC(N)C(=O)O

Key:
Format in all cases: functional
[1] = system: Rattus norvegicus; test: Ability (% reversal in rats) to reverse electroconvulsive shock-induced amnesia in rodents at a dose of 0.010 (mg/kg) administered intramuscularly (im)
Procedure, shortened: (§1)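 Passive avoidance (step-through, lighted vs darkened compartment). […], ECS (20 mA, 1 s) was given transcorneally via saline-soaked electrodes, and maximal hindlimb extension was required. Drug was given im at selected doses 2 h post-training. One hour later, entry latency to the dark side was recorded, with 60 s counted as retention. At least 75% of ECS controls had to be amnesic. Replicates were mostly not run.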

[2] = system: Rattus norvegicus; test: Ability (% reversal in rats) to reverse electroconvulsive shock-induced amnesia in rodents at a dose of 0.0010 (mg/kg) (following i.m. administration); procedure, shortened: as §1
[3] = system: Rattus norvegicus; test: Ability (% reversal in rats) to reverse electroconvulsive shock-induced amnesia in rodents at a dose of 0.10 (mg/kg) (following intramuscular dosing); procedure, shortened: as §1
[4] = system: Mus musculus; test: Ability to reverse electroconvulsive shock-induced amnesia in rodents following 1 ug/kg i.m. administration.; procedure, shortened: as §1
[5] = system: Mus musculus; test: Ability to reverse electroconvulsive shock-induced amnesia in rodents following 0.1 mg/kg i.m. administration.; details: route intramuscular; procedure, shortened: as §1
[6] = system: Mus musculus; test: Ability to reverse electroconvulsive shock-induced amnesia in rodents following 0.01 mg/kg i.m. administration.; details: route intramuscular; procedure, shortened: as §1
[7] = system: Rattus norvegicus; test: Compound was tested for its ability (% reversal in rats) to reverse electroconvulsive shock-induced amnesia in rodents at a dose of 10 (mg/kg) administered intramuscularly (im); procedure, shortened: as §1
[8] = system: Rattus norvegicus; test: Compound was tested for its ability (% reversal in rats) to reverse electroconvulsive shock-induced amnesia in rodents at a dose of 100 (mg/kg) administered intramuscularly (im); procedure, shortened: as §1
[9] = system: Rattus norvegicus; test: Compound was tested for its ability (% reversal in rats) to reverse electroconvulsive shock-induced amnesia in rodents at a dose of 1 (mg/kg) administered intramuscularly (im); procedure, shortened: as §1
[10] = system: Rattus norvegicus; test: Compound was tested for its ability (% reversal in rats) to reverse electroconvulsive shock-induced amnesia in rodents at a dose of 0.010 (mg/kg) administered intramuscularly (im).; procedure, shortened: as §1

SMILES	Reversal [1] [%]	Reversal [2] [%]	Reversal [3] [%]	Reversal [4] [%]	Reversal [5] [%]	Reversal [6] [%]	Reversal [7] [%]	Reversal [8] [%]	Reversal [9] [%]	Reversal [10] [%]
O=C(O)CNC(=O)COCC1CCCN1C(=O)OCc1ccccc1 (centres undefined)	43	14	57	–	–	–	–	–	–	–
CC(C)CC(COCC(N)=O)NC(=O)C1CCCN1C(=O)OCc1ccccc1 (centres undefined)	57	42	14	–	–	–	–	–	–	–
NC(=O)CNC(=O)COCC1CCCN1C(=O)OCc1ccccc1 (centres undefined)	33	56	20	–	–	–	–	–	–	–
CC(C)(C)OC(=O)NCCCCC(NC(=O)OCc1ccccc1)C(=O)NCC(N)=O (centres undefined) (Cbz-[ξK](Boc)-Gly-NH2)	–	–	–	33	33	25	–	–	–	–
O=C(NCCCCC(CO)NC(=O)C1CCCN1C(=O)OCc1ccccc1)OCc1ccccc1 (centres undefined)	40	50	40	–	–	–	20	0	0	–
Cc1ccc(S(=O)(=O)N2CCCC2C(=O)NC(CNCC(=O)O)CC(C)C)cc1 (centres undefined)	33	17	17	–	–	–	–	–	–	–
NCCCC[C@H](NC(=O)[C@@H]1CCCN1C(=O)OCc1ccccc1)C(=O)NCC(=O)O (Cbz-Pro-Lys-Gly-OH)	–	–	–	100	79	79	–	–	–	–
CC(C)C[C@@H](CSCC(=O)O)NCC1CCCN1C(=O)OCc1ccccc1 (some centres undefined)	80	20	60	–	–	–	0	100	60	–
O=C(O)COCC1CCCN1C(=O)OCc1ccccc1 (centres undefined)	40	40	50	–	–	–	62	62	37	–
CC(C)(C)OC(=O)NC(CCCCNC(=O)OCc1ccccc1)C(=O)NCC(N)=O (centres undefined) (Boc-[ξK](Cbz)-Gly-NH2)	47	33	16	48	35	53	–	–	–	–
CCSCCNC(=O)C(CC(C)C)SCC1CCCN1C(=O)OCc1ccccc1 (centres undefined)	0	33	0	–	–	–	–	–	–	–
NC(=O)CNC(=O)[C@H](CCCCNC(=O)OCc1ccccc1)NC(=O)[C@@H]1CCCN1 (H-Pro-Lys(Cbz)-Gly-NH2)	–	60	60	66	100	92	–	–	–	40
CC(C)C[C@H](NC(=O)[C@@H]1CCCN1)C(=O)NCC(N)=O (H-Pro-Leu-Gly-NH2)	43	14	43	42	42	33	–	–	–	–
CC(C)CC(CSCC(N)=O)NCC1CCCN1C(=O)OCc1ccccc1 (centres undefined)	25	45	25	–	–	–	–	–	–	–
NC(=O)CNC(=O)[C@@H](N)CCCN=C(N)N (H-Arg-Gly-NH2)	–	–	–	51	27	20	–	–	–	–
CCCNC(=O)C(CC(C)C)SCC1CCCN1C(=O)OCc1ccccc1 (centres undefined)	20	60	20	–	–	–	–	–	–	–
CC(C)(C)OC(=O)N1CCC[C@H]1C(=O)N[C@@H](CCCCN)C(=O)NCC(N)=O (Boc-Pro-Lys-Gly-NH2)	–	–	–	25	33	17	–	–	–	–
O=C(NCCCCC(SCC1CCCN1C(=O)OCc1ccccc1)C(=O)[O-])OCc1ccccc1.[Na+] (centres undefined)	12	45	45	–	–	–	–	–	–	–
CC(C)CC(CSCC(=O)O)NC(=O)c1ccccn1 (centres undefined)	0	57	14	–	–	–	–	–	–	–
O=C(NC(Cc1ccccc1)CN1C(=O)C2CCCN2C(=O)C1Cc1c[nH]cn1)c1ccccc1 (centres undefined)	0	0	43	–	–	–	30	83	50	–
CC(C)CC(OCC1CCCN1C(=O)OCc1ccccc1)C(=O)NCC(=O)O (centres undefined)	71	29	43	–	–	–	–	–	–	–
